Article PMC3351161 (Nucleic Acids Research, 2012)

How the values were obtained:
[1] = tested on: Mdc1–FHA domain; test: Detection of proposed partners in Mdc1–FHA pull-down / co-immunoprecipitation; format: binding, human; conditions: for detection in fraction pulled down by Mdc1–FHA domain: mass spectrometry; for detection by western blot in Mdc1–FHA pull-down / co-IP: U2OS, 10 Gy IR or untreated
[2] = tested on: Strep-tagged Mdc1–FHA domain (amino acids 1–154); test: SILAC pull-down of Mdc1–FHA interaction partners, −IR versus +IR; format: binding, human; conditions: 10 Gy IR
Outline: (§1)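 U2OS cells stably carry a doxycycline-inducible, C-terminally Strep-tagged FHA domain (aa 1–154) or empty plasmid. They are SILAC-labelled (Lys0/Arg0, Lys4/Arg6, Lys8/Arg10) in dialyzed FBS, induced 16 h, then given 10 Gy IR for 30 min. Lysis in pH 7.5 Tris/NP-40 buffer with phosphatase and protease inhibitors, Strep-Tactin capture, pooled eluates on 4–20% SDS-PAGE, in-gel trypsin digestion. Analysis by nano-LC Orbitrap Velos MS and MaxQuant (FDR <1%). Read-out is normalized log2 SILAC ratios; 1:1:1 ratios count as background binders.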

[3] = tested on: Mdc1–FHA WT and T4A mutant domains; test: SILAC pull-down, wild-type versus T4A Mdc1–FHA domain after IR; format: binding, human; conditions: IR-treated cells
Outline: as §1

[4] = tested on: immunoprecipitated human ATM; test: In vitro ATM kinase assay of recombinant Mdc1 fragments; format: biochemical; conditions: 0.5 mM ATP, γ-[32P]ATP, 30 min at 30°C, autoradiography
[5] = tested on: Mdc1 Thr-4 / Thr-98 phosphorylation; test: MS quantitation of Mdc1–FHA phosphorylation site occupancy; format: cell-based, human
[6] = tested on: Myc-tagged Mdc1 (1–800); test: Co-immunoprecipitation of Flag- and Myc-tagged Mdc1; format: cell-based, human; conditions: transiently transfected 293T cells, anti-Flag IP, anti-Myc immunoblot
Outline: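 Human Mdc1 residues 1–800, C-terminally tagged with HA/FLAG or Myc, in a pcDNA3.1(+) vector. HEK 293T cells grown in D-MEM with 10% FCS and streptomycin/penicillin (100 U/ml). Transfected with FuGene 6 or calcium phosphate. Immunoprecipitation on anti-FLAG M2 affinity gel; Myc-tagged partner detected by immunoblot with rabbit polyclonal c-Myc antibody.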

Molecule: ATM: ataxia telangiectasia-mutated kinase
- detection in fraction pulled down by Mdc1–FHA domain [1]: could not detect peptides
- detection by western blot in Mdc1–FHA pull-down / co-IP [1]: unable to detect

Molecule: Chk2: DNA damage kinase
- detection in fraction pulled down by Mdc1–FHA domain [1]: could not detect peptides
- detection by western blot in Mdc1–FHA pull-down / co-IP [1]: unable to detect

Molecule: DDB1- and Cul4-associated factor 1 [DCAF1]
- decrease of interaction with the MDC1–FHA domain in the presence of DNA damage [2]: > 2.5 fold

Molecule: DNA damage binding protein 1 [DDB1]
- decrease of interaction with the MDC1–FHA domain in the presence of DNA damage [2]: > 2.5 fold

Molecule: MDC1: endogenous Mdc1 as interaction partner of its own FHA domain
- interaction with wild-type compared to T4A FHA domain (in words) [3]: interacts with the wild-type fragment

B1: M-1: GST-fusion Mdc1 fragment M-1 (amino acids 1–124) (protein, UniProt Q14676 1-124, looked up, fragment)
chain: MEDTQAIDWDVEEEEETEQSSESLRCNVEPVGRLHIFSGAHGPEKDFPLHLGKNVVGRMPDCSVALPFPSISKQHAEIEILAWDKAPILRDCGSLNGTQILRPPKVLSPGVSHRLRDQELILFA
modifications: GST fusion
- phosphorylation by ATM in vitro [4]: ATM only phosphorylated fragment M-1 (amino acids 1–124) and fragment M-4 (amino acids 531–770)

B2: M-4: GST-fusion Mdc1 fragment M-4 (amino acids 531–770) (protein, UniProt Q14676 531-770, looked up, fragment)
chain: PGSAIIHIKKHQVSVEGTNQTDVKAVGGPAKLLVVSLEEAWPLHGDCETDAEEGTSLTASVVADVRKSQLPAEGDAGAEWAAAVLKQERAHEVGAQGGPPVAQVEQDLPISRENLTDLVVDTDTLGESTQPQREGAQVPTGREREQHVGGTKDSEDNYGDSEDLDLQATQCFLENQGLEAVQSMEDEPTQAFMLTPPQELGPSHCSFQTTGTLDEPWEVLATQPFCLRESEDSETQPFDT
modifications: GST fusion
- phosphorylation by ATM in vitro [4]: ATM only phosphorylated fragment M-1 (amino acids 1–124) and fragment M-4 (amino acids 531–770)

B3: M-1 T4A: M-1 point mutation altering Thr-4 to Ala (protein, UniProt Q14676 1-124, looked up, variant T4A)
chain: MEDAQAIDWDVEEEEETEQSSESLRCNVEPVGRLHIFSGAHGPEKDFPLHLGKNVVGRMPDCSVALPFPSISKQHAEIEILAWDKAPILRDCGSLNGTQILRPPKVLSPGVSHRLRDQELILFA
modifications: GST fusion
- phosphorylation by ATM in vitro [4]: could no longer be phosphorylated by ATM in vitro

B4: Mdc1-FHA domain: C-terminally Strep-tagged Mdc1-FHA domain (amino acids 1–154) (protein)
chain: NVEPVGRLHIFSGAHGPEKDFPLHLGKNVVGRMPDCSVALPFPSISKQHAEIEILAWDKAPILRDCGSLNGTQILRPPKVLSPGVSHRLRDQELILFADLLCQYHRLDVSLP
modifications: left off: GST, end not stated, cleaved
- Thr-98 phosphorylation ([5]; MS of tryptic peptide): no phosphorylated form was evident
- occupancy rate of phosphorylated Thr-4, after irradiation ([5]; SILAC and extracted ion chromatogram quantitation, after irradiation): 61.5%
- occupancy rate of phosphorylated Thr-4, before irradiation ([5]; SILAC and extracted ion chromatogram quantitation, not irradiated): 18.6%

B5: Rad51: repair protein (protein)
chain: MAMQMQLEANADTSVEEESFGPQPISRLEQCGINANDVKKLEEAGFHTVEAVAYAPKKELINIKGISEAKADKILAEAAKLVPMGFTTATEFHQRRSEIIQITTGSKELDKLLQGGIETGSITEMFGEFRTGKTQICHTLAVTCQLPIDRGGGEGKAMYIDTEGTFRPERLLAVAERYGLSGSDVLDNVAYARAFNTDHQTQLLYQASAMMVESRYALLIVDSATALYRTDYSGRGELSARQMHLARFLRMLLRLADEFGVAVVITNQVVAQVDGAAMFAADPKKPIGGNIIAHASTTRLYLRKGRGETRICKIYDSPCLPEAEAMFAINADGVGDAKD
- detection in fraction pulled down by Mdc1–FHA domain [1]: could not detect peptides

B6: Mdc1 (1–800) R58A: FHA domain R58A mutant of Mdc1 (1–800) (protein, UniProt Q14676 1-800, looked up, variant R58A)
chain: MEDTQAIDWDVEEEEETEQSSESLRCNVEPVGRLHIFSGAHGPEKDFPLHLGKNVVGAMPDCSVALPFPSISKQHAEIEILAWDKAPILRDCGSLNGTQILRPPKVLSPGVSHRLRDQELILFADLLCQYHRLDVSLPFVSRGPLTVEETPRVQGETQPQRLLLAEDSEEEVDFLSERRMVKKSRTTSSSVIVPESDEEGHSPVLGGLGPPFAFNLNSDTDVEEGQQPATEEASSAARRGATVEAKQSEAEVVTEIQLEKDQPLVKERDNDTKVKRGAGNGVVPAGVILERSQPPGEDSDTDVDDDSRPPGRPAEVHLERAQPFGFIDSDTDAEEERIPATPVVIPMKKRKIFHGVGTRGPGAPGLAHLQESQAGSDTDVEEGKAPQAVPLEKSQASMVINSDTDDEEEVSAALTLAHLKESQPAIWNRDAEEDMPQRVVLLQRSQTTTERDSDTDVEEEELPVENREAVLKDHTKIRALVRAHSEKDQPPFGDSDDSVEADKSSPGIHLERSQASTTVDINTQVEKEVPPGSAIIHIKKHQVSVEGTNQTDVKAVGGPAKLLVVSLEEAWPLHGDCETDAEEGTSLTASVVADVRKSQLPAEGDAGAEWAAAVLKQERAHEVGAQGGPPVAQVEQDLPISRENLTDLVVDTDTLGESTQPQREGAQVPTGREREQHVGGTKDSEDNYGDSEDLDLQATQCFLENQGLEAVQSMEDEPTQAFMLTPPQELGPSHCSFQTTGTLDEPWEVLATQPFCLRESEDSETQPFDTHLEAYGPCLSPPRAIPGDQHPESPVHTEPM
- interaction of Flag-tagged with Myc-tagged Mdc1 (1–800) [6]: significant reduction of the interaction

B7: Mdc1 (1–800) T4A: T4A mutant of Mdc1 (1–800) (protein, UniProt Q14676 1-800, looked up, variant T4A)
chain: MEDAQAIDWDVEEEEETEQSSESLRCNVEPVGRLHIFSGAHGPEKDFPLHLGKNVVGRMPDCSVALPFPSISKQHAEIEILAWDKAPILRDCGSLNGTQILRPPKVLSPGVSHRLRDQELILFADLLCQYHRLDVSLPFVSRGPLTVEETPRVQGETQPQRLLLAEDSEEEVDFLSERRMVKKSRTTSSSVIVPESDEEGHSPVLGGLGPPFAFNLNSDTDVEEGQQPATEEASSAARRGATVEAKQSEAEVVTEIQLEKDQPLVKERDNDTKVKRGAGNGVVPAGVILERSQPPGEDSDTDVDDDSRPPGRPAEVHLERAQPFGFIDSDTDAEEERIPATPVVIPMKKRKIFHGVGTRGPGAPGLAHLQESQAGSDTDVEEGKAPQAVPLEKSQASMVINSDTDDEEEVSAALTLAHLKESQPAIWNRDAEEDMPQRVVLLQRSQTTTERDSDTDVEEEELPVENREAVLKDHTKIRALVRAHSEKDQPPFGDSDDSVEADKSSPGIHLERSQASTTVDINTQVEKEVPPGSAIIHIKKHQVSVEGTNQTDVKAVGGPAKLLVVSLEEAWPLHGDCETDAEEGTSLTASVVADVRKSQLPAEGDAGAEWAAAVLKQERAHEVGAQGGPPVAQVEQDLPISRENLTDLVVDTDTLGESTQPQREGAQVPTGREREQHVGGTKDSEDNYGDSEDLDLQATQCFLENQGLEAVQSMEDEPTQAFMLTPPQELGPSHCSFQTTGTLDEPWEVLATQPFCLRESEDSETQPFDTHLEAYGPCLSPPRAIPGDQHPESPVHTEPM
- interaction of Flag-tagged with Myc-tagged Mdc1 (1–800) [6]: significant reduction of the interaction

B8: Mdc1 (1–800) concomitant mutation of both the FHA domain and Thr-4: T4A/R58A mutant of Mdc1 (1–800) (protein, UniProt Q14676 1-800, looked up, variant T4A R58A)
chain: MEDAQAIDWDVEEEEETEQSSESLRCNVEPVGRLHIFSGAHGPEKDFPLHLGKNVVGAMPDCSVALPFPSISKQHAEIEILAWDKAPILRDCGSLNGTQILRPPKVLSPGVSHRLRDQELILFADLLCQYHRLDVSLPFVSRGPLTVEETPRVQGETQPQRLLLAEDSEEEVDFLSERRMVKKSRTTSSSVIVPESDEEGHSPVLGGLGPPFAFNLNSDTDVEEGQQPATEEASSAARRGATVEAKQSEAEVVTEIQLEKDQPLVKERDNDTKVKRGAGNGVVPAGVILERSQPPGEDSDTDVDDDSRPPGRPAEVHLERAQPFGFIDSDTDAEEERIPATPVVIPMKKRKIFHGVGTRGPGAPGLAHLQESQAGSDTDVEEGKAPQAVPLEKSQASMVINSDTDDEEEVSAALTLAHLKESQPAIWNRDAEEDMPQRVVLLQRSQTTTERDSDTDVEEEELPVENREAVLKDHTKIRALVRAHSEKDQPPFGDSDDSVEADKSSPGIHLERSQASTTVDINTQVEKEVPPGSAIIHIKKHQVSVEGTNQTDVKAVGGPAKLLVVSLEEAWPLHGDCETDAEEGTSLTASVVADVRKSQLPAEGDAGAEWAAAVLKQERAHEVGAQGGPPVAQVEQDLPISRENLTDLVVDTDTLGESTQPQREGAQVPTGREREQHVGGTKDSEDNYGDSEDLDLQATQCFLENQGLEAVQSMEDEPTQAFMLTPPQELGPSHCSFQTTGTLDEPWEVLATQPFCLRESEDSETQPFDTHLEAYGPCLSPPRAIPGDQHPESPVHTEPM
- interaction of Flag-tagged with Myc-tagged Mdc1 (1–800) [6]: complete loss of binding
